One experiment relates to E. coli (ATCC 27325). The experiment can be described thus: Agar plate-based bactericidal assay. The format is cell-based, Escherichia coli. In short, it runs like this: (§1)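 Bacteria were grown aerobically overnight in BHI broth at 37°C, washed twice in PBS and suspended at 10^5 cells/mL in 10 mM sodium phosphate, pH 6.8. Suspensions were exposed to the test peptide over a range of concentrations for 2 h at 37°C, aerobically. For salt sensitivity, NaCl was added at 0–150 mM, with 25 μg/ml test peptide or 1 μg/ml reference peptide. Samples were diluted in PBS, plated on BHI agar overnight at 37°C and counted for CFU. Survival is expressed as a percentage of untreated; mean ± SD of three independent experiments.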

In experiment [1] the test system is P. aeruginosa (ATCC 15692). The experiment can be described thus: Agar plate-based bactericidal assay. The format is cell-based, Pseudomonas aeruginosa. The procedure, abridged:
as §1

Another experiment concerns E. coli. The experiment can be described thus: Measurement of zeta-potential of bacteria treated with peptide. Details: species or system Escherichia coli. The conditions noted are these: 5 and 20 μg peptide/10^5 bacterial cells, 10 mM NaPi, 20 min, 37°C. The procedure, abridged: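 Overnight E. coli cultures were washed in PBS and resuspended at 10^8 cells/mL in 10 mM sodium phosphate. Cells were added to phosphate buffer containing peptide to give 5 or 20 μg peptide per 10^5 cells, then incubated 20 min at 37°C. Zeta potential was read on a particle sizer/zetasizer, and the mean was computed by the Smoluchowski equation. Values are mean ± SD of three independent experiments.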

The next experiment concerns E. faecalis (ATCC 29212). In words: Agar plate-based bactericidal assay. It is filed as cell-based, Enterococcus faecalis. The conditions noted are these: range of ghrelin concentrations tested; data not shown.
The mark [2] stands for this setting: LL37 1 μg/ml, 10 mM NaPi pH 6.8 with NaCl 0 to 150 mM, dose-dependent.
[3] abbreviates: physiological NaCl concentration (150 mM) in 10 mM NaPi pH 6.8, AG 25 μg/ml.

Ends that are not written are not given here. * marks the point of attachment. Octanoyl = CCCCCCCC(=O)*

The source of these data is PMC3402649 (Peptides, 2012).

For “LL37 (LLGDFFRKSKEKIGKEFKRIVQRIKDFLRNLVPRTES; Antibacterial peptide LL-37; UniProt P49913 134-170, looked up) [reference compound]”, the “effect of NaCl on bactericidal activity (in words)” value (with E. coli (ATCC 27325) (setting [2]); in experiment [1] (setting [2])) was “attenuated” each time. Besides, in the experiment with E. coli, the “effect on zeta-potential of E. coli (in words)” value is “increased the zeta-potential of E. coli”.
For “acylated ghrelin (GSS(Octanoyl)FLSPEHQRVQQRKESKKPPAKLQPR; UniProt Q9UBU3 24-51, looked up) [AG]”, the “effect of NaCl on bactericidal activity (in words)” value (with E. coli (ATCC 27325) (setting [3]); in experiment [1] (setting [3])) was “decreased” in each case. Also, the “bactericidal effects (in words)” value with E. faecalis (ATCC 29212) was “neither AG nor DAG showed significant bactericidal effects”.
For “desacylated ghrelin (GSSFLSPEHQRVQQRKESKKPPAKLQPR; Ghrelin-28 non-acylated; UniProt Q9UBU3 24-51, looked up) [DAG]”, in the experiment on E. faecalis (ATCC 29212), the “bactericidal effects (in words)” value is recorded as “neither AG nor DAG showed significant bactericidal effects”.
